Measurements as given in ChEMBL document CHEMBL4393692, “Thiazolidinone/thiazole based hybrids - New class of antitrypanosomal agents” (Eur J Med Chem, 2019).
Calls of active or inactive are those of the source. No cut-off for these calls is given here.

How the values were obtained:
[1] = tested on: Trypanosoma brucei gambiense; test: Antitrypanosomal activity against bloodstream form of Trypanosoma brucei gambiense Feo reduction in parasite growth after 72 hrs by resazurin dye based fluorescence assay; type: functional, organism-based
Outline: (§1)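 Bloodstream parasites cultured in HMI9 with 10% FCS at 37°C under 5% CO2. Log-phase cells harvested at 3000xg, plated at 10^5 cells/ml with dilutions from 10 down to 0.625 µg/ml (DMSO stocks) for 72 h. Resazurin added at 45 µM final, fluorescence read after a further 4 h. Inhibition vs DMSO control. IC50 from dose-response curve, mean ± SD of three independent experiments.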

[2] = Cytotoxicity against human AB943 cells assessed as reduction in cell viability after 5 days resazurin dye based fluorescence assay; settings: 120 h
Outline: (§2)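 Human primary fibroblasts grown in RPMI with 25 mM HEPES pH 7.3 and 10% FCS, 37°C, 5% CO2. After trypsinisation, seeded at 5000 cells/well and incubated 24 h. Then washed and exposed to two-fold drug dilutions, final DMSO below 1%, for 5 days. Resazurin added, fluorescence read (ex 530/em 590 nm) after 4 h. Growth inhibition vs DMSO control. SI = IC50 fibroblast / IC50 T. b. gambiense.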

[3] = Selectivity index, ratio of IC50 for human AB943 cells to IC50 of bloodstream form of Trypanosoma brucei gambiense Feo; type: toxicity; settings: read-out: Ratio IC50; outline: as §2
[4] = Acute toxicity in ip dosed mouse by Litchfield-Wilcoxon method; type: organism-based; settings: in vivo
Outline: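 White male mice of 23-25 g; compounds dissolved in 0.9% NaCl saline with 1-2 drops Tween-80, stock prepared immediately before use. Single intraperitoneal injection at increasing doses within 100–1000 mg/kg, 4 or 5 dose levels with 6 animals per dose. LD50 derived by the Litchfield-Wilcoxon method.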

[5] = tested on: Trypanosoma brucei brucei; test: Antitrypanosomal activity against bloodstream form of Trypanosoma brucei brucei 90-13 assessed as reduction in parasite growth at 10 ug/ml after 72 hrs by resazurin dye based fluorescence assay relative to control; type: functional; settings: 90-13, 72 h
Outline: (§3)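 Bloodstream forms grown in HMI9 + 10% FCS, 37°C, 5% CO2. Log-phase cells harvested at 3000xg and seeded at 10^5 cells/ml, exposed to test substance from DMSO stock at a single screening level of 10 or 1 µg/mL for 72 h. Resazurin added (final 45 µM), 4 h more, then fluorescence read. Growth inhibition expressed against DMSO control.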

[6] = tested on: Trypanosoma brucei brucei; test: Antitrypanosomal activity against bloodstream form of Trypanosoma brucei brucei 90-13 reduction in parasite growth at 1 ug/ml after 72 hrs by resazurin dye based fluorescence assay relative to control; type: functional; settings: for inhibition at 1 µg/mL: 90-13, 72 h; outline: as §3
[7] = tested on: Trypanosoma brucei brucei; test: Antitrypanosomal activity against bloodstream form of Trypanosoma brucei brucei 90-13 reduction in parasite growth after 72 hrs by resazurin dye based fluorescence assay; type: functional, organism-based; settings: 90-13, 72 h; outline: as §1

| SMILES | IC50 [1] | IC50 [2] | inhibition at 10 µg/mL [5] | inhibition at 1 µg/mL [6] | other results |
| --- | --- | --- | --- | --- | --- |
| CCC1S/C(=N\N=C\c2c(-c3ccc(Cl)cc3)[nH]c3ccccc23)N(c2ccc(O)cc2)C1=O (configuration not stated) | 860 nM | 85.9 µM | – | – | selectivity ratio [3]: 100; LD50 [4]: 330 mg/kg |
| O=C(O)CC1SC(N/N=C/C=C/c2ccccc2[N+](=O)[O-])=NC1=O (configuration not stated) | – | – | 24.9% | 3.28% | – |
| O=C(CC1S\C(=N/N=C/C=C/c2ccccc2)NC1=O)c1ccc(F)cc1 (configuration not stated) | – | – | 57.3% | 38.7% | – |
| O=C(O)CCCCCNC(=O)CC1S/C(=N\N=C\c2c(-c3ccccc3)[nH]c3ccccc23)NC1=O (configuration not stated) | – | – | – | – | IC50 [7]: 14 µM |
| CC12CCC(C/C1=N/N=C1/NC(=O)C(CC(=O)Nc3ccc(Br)cc3)S1)C2(C)C (configuration not stated) | – | – | 97% | – | inhibition [6]: inactive |
| CC12CCC(C/C1=N/N=C1/NC(=O)C(CC(=O)c3ccc(F)cc3)S1)C2(C)C (configuration not stated) | – | – | 42% | 36.1% | – |
| C=CCN1C(=O)C(CC(=O)c2ccc(F)cc2)S/C1=N\N=C\c1ccccc1 (configuration not stated) | – | – | 14.7% | 11.1% | – |
| O=C(CC1S\C(=N/N=C/C=C/c2ccccc2)NC1=O)c1ccc2c(c1)CCCC2 (configuration not stated) | – | – | 53.2% | 7.69% | – |
| O=C(CC1S/C(=N\N=C\c2c(-c3ccccc3)[nH]c3ccccc23)NC1=O)c1ccccc1 (configuration not stated) | 2820 nM | – | – | – | IC50 [7]: 7.73 µM |
| O=C(CC1S\C(=N/N=C/C=C/c2ccccc2)NC1=O)Nc1ccc([N+](=O)[O-])cc1 (configuration not stated) | – | – | 56.1% | – | inhibition [6]: inactive |
| O=C(O)CCNC(=O)CC1S/C(=N\N=C\c2c(-c3ccccc3)[nH]c3ccccc23)NC1=O (configuration not stated) | – | – | – | – | IC50 [7]: 34.8 µM |
| O=C(CC1S/C(=N\N=C2CCCCC2)NC1=O)Nc1ccc([N+](=O)[O-])cc1 (configuration not stated) | – | – | 44.9% | – | inhibition [6]: inactive |
| CC1S/C(=N\N=C\c2c(-c3ccc(Cl)cc3)[nH]c3ccccc23)NC1=O (configuration not stated) | 2220 nM | 5.22 µM | – | – | selectivity ratio [3]: 2; LD50 [4]: 310 mg/kg |
| O=C(O)CC1S/C(=N\N=C\c2c(-c3ccc(Cl)cc3)[nH]c3ccccc23)NC1=O (configuration not stated) | – | – | – | – | LD50 [4]: 290 mg/kg |
| O=C(O)CC1S\C(=N/N=C/C(Cl)=C/c2ccc([N+](=O)[O-])cc2)N(c2ccc(O)cc2)C1=O (configuration not stated) | – | – | 25% | -1.57% | – |
| O=C(CC1S/C(=N\N=C\c2c(-c3ccccc3)[nH]c3ccccc23)NC1=O)Nc1ccc(Br)cc1 (configuration not stated) | – | – | – | – | IC50 [7]: 7.86 µM |
| O=C(CC1S/C(=N\N=C2CCCCC2)NC1=O)c1ccc(F)cc1 (configuration not stated) | – | – | 98.5% | 8.16% | – |
| O=C(CC1S/C(=N\N=C\c2c(-c3ccccc3)[nH]c3ccccc23)NC1=O)Nc1ccc(Cl)cc1 (configuration not stated) | – | – | – | – | IC50 [7]: 9.16 µM |
| CC1S/C(=N\N=C\c2c(-c3ccccc3)[nH]c3ccccc23)NC1=O (configuration not stated) | 210 nM | 28.1 µM | – | – | selectivity ratio [3]: 130; LD50 [4]: 220 mg/kg |
| C=CCSc1nn2c(/C=N/N=c3/[nH]c(C)c(C(=O)OCC)s3)c(-c3ccccc3)nc2s1 | 652 nM | 4.33 µM | – | – | selectivity ratio [3]: 7 |
| Cc1ccc(NC(=O)CC2S/C(=N\N=C3\CC4CCC3(C)C4(C)C)NC2=O)cc1 (configuration not stated) | – | – | 30% | 4.18% | – |
| CCC1S/C(=N\N=C\c2c(-c3ccc([N+](=O)[O-])cc3)[nH]c3ccccc23)N(c2ccc(O)cc2)C1=O (configuration not stated) | 140 nM | 8.6 µM | – | – | selectivity ratio [3]: 60 |
| O=C1C(CCO)S/C(=N\N=C\c2c(-c3ccc(Cl)cc3)[nH]c3ccccc23)N1Cc1ccco1 (configuration not stated) | 1400 nM | 6.23 µM | – | – | selectivity ratio [3]: 4 |

| SMILES | IC50 [1] | IC50 [2] | inhibition at 10 µg/mL [5] | inhibition at 1 µg/mL [6] | other results |
| --- | --- | --- | --- | --- | --- |
| C=CCN1C(=O)C(CC(=O)c2ccc(F)cc2)S/C1=N\N=C\c1ccc(N(C)C)cc1 (configuration not stated) | – | – | 14.7% | 11.1% | – |
| O=C(O)CCCNC(=O)CC1S/C(=N\N=C\c2ccco2)NC1=O (configuration not stated) | – | – | 10% | 0.06% | – |
| CCc1nn2c(/C=N/N=c3/[nH]c(-c4ccc(Br)cc4)cs3)c(-c3ccc([N+](=O)[O-])cc3)nc2s1 | 1200 nM | > 90 µM | – | – | selectivity ratio [3]: > 70 |
| CCc1nn2c(/C=N/N=c3\scc(-c4ccc(Br)cc4)n3-c3ccc(O)cc3)c(-c3ccc(Br)cc3)nc2s1 | 476 nM | > 70 µM | – | – | selectivity ratio [3]: > 150 |
| CC12CCC(C/C1=N/N=C1/NC(=O)C(CC(=O)Nc3ccc(Cl)cc3)S1)C2(C)C (configuration not stated) | – | – | 97.8% | 14.1% | – |
| O=C(CC1S\C(=N/N=C/C=C/c2ccccc2)N(c2ccc(O)cc2)C1=O)Nc1ccc(F)cc1 (configuration not stated) | – | – | -8.23% | 1.18% | – |
| CCOC(=O)c1s/c(=N\N=C\c2c(-c3ccc([N+](=O)[O-])cc3)nc3sc(CC)nn23)n(-c2ccc(O)cc2)c1C | 639 nM | > 80 µM | – | – | selectivity ratio [3]: > 130 |
| O=C1CS/C(=N\N=C\c2c(-c3ccc(Cl)cc3)[nH]c3ccccc23)N1 | 3930 nM | – | – | – | LD50 [4]: 270 mg/kg |
| CC(=O)OCCC1S/C(=N\N=C\c2c(-c3ccccc3)[nH]c3ccccc23)NC1=O (configuration not stated) | 230 nM | 20.9 µM | – | – | IC50 [7]: 0.06 µM; selectivity ratio [3]: 95; LD50 [4]: 200 mg/kg |
| O=C(CC1S\C(=N/N=C/C=C/c2ccccc2)N(Cc2ccco2)C1=O)Nc1cccc(C(F)(F)F)c1 (configuration not stated) | – | – | 98.9% | 5.06% | – |
| N=C(N)c1ccc(OCCCCCOc2ccc(C(=N)N)cc2)cc1 [PENTAMIDINE] | 1.5 nM | 23.2 µM | – | – | IC50 [7]: 0.0014 µM |
| O=C1N/C(=N/N=C/c2c(-c3ccccc3)[nH]c3ccccc23)SC1CCO (configuration not stated) | – | – | – | – | IC50 [7]: 0.17 µM |
| CCOC(=O)c1ccc(NC(=O)CC2S/C(=N\N=C\c3c(-c4ccccc4)[nH]c4ccccc34)NC2=O)cc1 (configuration not stated) | – | – | – | – | IC50 [7]: 6.86 µM |
| O=C(CC1S/C(=N\N=C\c2c(-c3ccccc3)[nH]c3ccccc23)NC1=O)c1ccc2c(c1)CCCC2 (configuration not stated) | – | – | – | – | IC50 [7]: 13.1 µM |
| O=C(O)CC1S/C(=N\N=C\c2c(-c3ccccc3)[nH]c3ccccc23)NC1=O (configuration not stated) | – | – | – | – | LD50 [4]: 240 mg/kg |
| COc1cc(/C=N/N=C2\SC(CC(=O)c3ccc(F)cc3)C(=O)N2c2ccc(O)cc2)ccc1OCC(=O)O (configuration not stated) | – | – | 14.5% | 15.1% | – |
| O=C(CC1S/C(=N\N=C\c2ccco2)NC1=O)c1ccc2c(c1)CCCC2 (configuration not stated) | – | – | 10.9% | 9.82% | – |
| CCOC(=O)c1s/c(=N\N=C\c2c(-c3ccc([N+](=O)[O-])cc3)[nH]c3ccccc23)n(-c2ccc(O)cc2)c1C | 660 nM | 82.9 µM | – | – | selectivity ratio [3]: 127 |
| O=C(CC1S/C(=N\N=C\c2c(-c3ccccc3)[nH]c3ccccc23)NC1=O)c1ccc(F)cc1 (configuration not stated) | – | – | – | – | IC50 [7]: 10.6 µM |
| O=C(CC1S/C(=N\N=C2CCCCC2)NC1=O)Nc1ccc(F)cc1 (configuration not stated) | – | – | -4.66% | -4.65% | – |
| CC1CS(=O)(=O)CCN1/N=C/c1ccc([N+](=O)[O-])o1 (configuration not stated) [NIFURTIMOX] | 4640 nM | 65.1 µM | – | – | IC50 [7]: 2.39 µM; selectivity ratio [3]: 14 |
| CCC1S/C(=N\N=C\c2c(-c3ccccc3)[nH]c3ccccc23)NC1=O (configuration not stated) | 110 nM | 24.8 µM | – | – | IC50 [7]: 0.03 µM; selectivity ratio [3]: 220; LD50 [4]: 220 mg/kg |
